Most compounds without a hit are left out; they make up all but 2.6% or so of the library.
TCR-CD3 inh – human TCR-CD3 binding inhibition; inhibition, % at 9.4 µM; actives 0.37% (n = 360,000); AID 651800; TAMRA-labeled TCR probe fluorescence, biochemical; in the data active = inhibition above about 19%;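 also: recombinant mutant TCR 2C K166C tagged with TAMRA read by polarization; 0% = receptor in buffer alone and 100% = receptor with positive control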
PRMT1 FP inh – inhibitors of human PRMT1 | recombinant PRMT1, activity-based probe fluorescence polarization | actives 1.3% (n = 370,000) | inhibition, % at 2.79 µM | Q99873 | AID 652257;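 active = inhibition above about 21% made by adding two undisclosed values, limit read from the data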
SIAE primary – inhibitors of human sialic acid acetylesterase SIAE; SIAE FP-Rh probe binding, fluorescence polarization; inhibition, % at 9.66 µM; actives 0.69% (n = 370,000); AID 1053197;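 active = inhibition above a cutoff: mean of compounds within the control limits plus 3 SD of those, cut at about 17% in these data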;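 also: 0% = plate median of compound wells and 100% = probe without SIAE protein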
HTRA1 inhibitor – blocks human HTRA1 serine peptidase. Q92743. recombinant HTRA1, FP-rhodamine activity-based probe, fluorescence polarization. inhibition, % at 5.96 µM. actives 0.5% (n = 340,000); in the data active = inhibition above about 36%;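 also: 0% = enzyme with DMSO and 100% = wells lacking enzyme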
ABHD4 inh – ABHD4 (mouse) inhibition, primary FP screen; Q8VD66; actives 0.54% (n = 370,000); inhibition, % at 8.92 µM; purified mABHD4, FP-Rh probe fluorescence polarization;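 active = inhibition exceeding the mean over every tested compound plus 3 SD, cut at about 30% in these data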;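 also: 0% = plate median of compound wells and 100% = S159A mutant with DMSO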
Target sequence (Q8VD66 whole entry, looked up): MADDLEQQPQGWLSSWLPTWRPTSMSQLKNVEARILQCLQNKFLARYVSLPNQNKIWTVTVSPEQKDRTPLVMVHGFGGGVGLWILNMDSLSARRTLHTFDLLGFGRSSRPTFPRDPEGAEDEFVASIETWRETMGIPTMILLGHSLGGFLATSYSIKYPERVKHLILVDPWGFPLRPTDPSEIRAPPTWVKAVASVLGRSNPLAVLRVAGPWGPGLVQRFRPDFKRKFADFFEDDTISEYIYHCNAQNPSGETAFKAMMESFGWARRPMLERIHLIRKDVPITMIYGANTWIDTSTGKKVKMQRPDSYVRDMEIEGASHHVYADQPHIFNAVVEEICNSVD
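Assay system: wild-type mouse ABHD4 protein; compound: single nominal dose of 8.92 µM, 0.89% DMSO final; schedule: 45 min + 60 min at 25 °C; measured by: FP readout, ex 525 nm / em 598 nm; evaluation: % inhibition of FP-Rh probe binding versus controls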
SIAE confirm – human SIAE inhibition, confirmation. shares compounds with SIAE primary. SIAE FP-Rh activity-based probe, fluorescence polarization. inhibition, % at 9.66 µM. actives 13% (n = 2,300). AID 1117263;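 active = mean inhibition of the replicates above the hit cutoff set in the primary screen, cut at about 17% in these data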;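 also: 0% = SIAE with DMSO and probe and 100% = probe without SIAE; inhibitors lower polarization as more probe stays unbound to SIAE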
Starred values were filed as active, the others as inactive; . = no result shown.

SMILES | TCR-CD3 inh | PRMT1 FP inh | SIAE primary | HTRA1 inhibitor | ABHD4 inh | SIAE confirm
C=CCN1CC[C@]23c4c5ccc(O)c4OC2C(=O)CC[C@@]3(O)[C@H]1C5 (some centres not stated) | 8.1 | -3.2 | -0.4 | . | 2.4 | .
N#Cc1ccc2nc(-c3ccc(CN4CCC(n5c(=O)[nH]c6cc(Cl)ccc65)CC4)cc3)c(-c3ccccc3)nc2c1 | 7.8 | -3.2 | -9.5 | . | -4.8 | .
Cn1c(CN2CCN(C(=O)COc3ccccc3)CC2)nc2cc([N+](=O)[O-])ccc21 | 1.6 | -1.9 | 151.0* | -1.6 | -1.0 | -2.0
CCN[C@@H](C)Cc1cccc(C(F)(F)F)c1 | 4.0 | 0.0 | 18.6* | 1.9 | 5.4 | 2.8
Nc1ccc(S(=O)(=O)N2CC3CC(C2)c2cccc(=O)n2C3)cc1 (configuration not stated) | 5.8 | 2.2 | 17.3* | -1.8 | 2.6 | 5.4
O=C(Nc1ccccc1)N1Cc2cc(Br)ccc2-n2nncc2C1 | -1.7 | 1.2 | -2.9 | . | -0.4 | .
C(#CCN1CCCCC1)COCc1ccccc1 | 7.0 | -0.4 | 20.8* | 8.6 | -5.5 | 1.3
CC(C)C(CN1CCC(C)(c2cccc(O)c2)[C@@H](C)C1)NC(=O)C1Cc2ccc(O)cc2CN1 (some centres not stated) | 0.7 | -2.1 | 1.3 | . | -2.0 | .
Cc1cc(N=Nc2ccccc2C)ccc1N | -1.1 | -2.7 | 32.3* | 11.9 | 4.3 | 0.9
CCC(NC(=O)OCc1ccccc1)P(=O)(Oc1ccccc1)Oc1ccccc1 (configuration not stated) | . | 0.0 | -3.4 | . | -6.8 | .
COc1ccc2c(c1)c(C(=O)CN1CCC3(CC1)OCCO3)c(C)n2Cc1ccccc1 | 4.1 | 0.6 | 68.1* | -6.1 | 8.1 | -2.2
Cc1cccc(N=C2c3cc([N+](=O)[O-])ccc3-c3c2cc([N+](=O)[O-])cc3[N+](=O)[O-])c1 | -0.4 | -1.4 | 8.3 | 25.8 | 4.4 | .
Cc1ccc(/C=C2/C(=O)NC(=O)N(CCc3ccc(F)cc3)C2=O)o1 | -3.1 | 12.0 | -25.8 | -12.4 | 1.6 | .
CCCCn1c(O)c(C=NCc2ccc3c(c2)OCO3)c(=O)[nH]c1=O | 0.1 | 2.8 | -5.5 | -4.2 | -3.4 | .
CCOC(=O)[C@@]1(C#N)[C@@H]2C=CC(C(N)=O)=CN2[C@@H](C(N)=O)[C@@H]1c1cccc(Cl)c1 | 3.0 | 1.6 | 20.6* | 2.4 | 10.5 | -0.5
NP(=O)(OCC(F)(F)F)Oc1ccc(Cl)cc1 (configuration not stated) | 2.2 | -0.9 | 20.2* | 4.5 | 2.9 | 12.4
O=c1c2ccccc2nc(/C=C/c2ccccc2)n1-c1ccc(O)cc1 | -3.4 | -0.7 | -13.6 | -36.3 | -12.5 | .
NP(=O)(OCCCCc1ccccc1)Oc1ccccc1Cl (configuration not stated) | -2.3 | -1.1 | 43.2* | 2.8 | -7.8 | 38.5*
Cc1ccc(NC(=O)CSc2nnc([C@@H](N)Cc3c[nH]c4ccccc34)o2)c(C)c1 | 1.8 | 7.7 | 10.9 | -5.7 | 10.4 | .
O=C1NC(=O)N(c2ccccc2)C(=O)/C1=C\c1ccc([N+](=O)[O-])s1 | -18.8 | 11.9 | -14.8 | . | -4.8 | .
CCCCN1C(=N)C(CC)(CC)C(=O)NC1=O | 0.8 | -2.1 | 21.2* | -2.8 | 6.2 | 1.3
O=C(NCCN1CCC2(CC1)C(=O)NCN2c1ccccc1)C(c1ccccc1)c1ccccc1 | -6.0 | -1.9 | 4.4 | . | 15.6 | .
CC(C)(C)NC(=S)N1CCn2cccc2C1c1cccnc1 (configuration not stated) | 0.9 | -3.1 | 21.2* | 3.3 | 1.8 | 2.3
